Hits are enriched below; roughly 3.4% of the tested compounds scored in any of these assays.
SF-1 act – activators of human nuclear receptor SF-1 | Q13285 | CHO-K1 Gal4-SF-1 LBD luciferase reporter; % increase over DMSO SF-1-specific signal | activation, % at 10 µM | 1.9% of 65,000 active | AID 522;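 active = activation above the mean activation of all tested compounds plus 3 SD, cut at about 50% in these data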
Target sequence (Q13285 whole entry, looked up, the tested form may be a part): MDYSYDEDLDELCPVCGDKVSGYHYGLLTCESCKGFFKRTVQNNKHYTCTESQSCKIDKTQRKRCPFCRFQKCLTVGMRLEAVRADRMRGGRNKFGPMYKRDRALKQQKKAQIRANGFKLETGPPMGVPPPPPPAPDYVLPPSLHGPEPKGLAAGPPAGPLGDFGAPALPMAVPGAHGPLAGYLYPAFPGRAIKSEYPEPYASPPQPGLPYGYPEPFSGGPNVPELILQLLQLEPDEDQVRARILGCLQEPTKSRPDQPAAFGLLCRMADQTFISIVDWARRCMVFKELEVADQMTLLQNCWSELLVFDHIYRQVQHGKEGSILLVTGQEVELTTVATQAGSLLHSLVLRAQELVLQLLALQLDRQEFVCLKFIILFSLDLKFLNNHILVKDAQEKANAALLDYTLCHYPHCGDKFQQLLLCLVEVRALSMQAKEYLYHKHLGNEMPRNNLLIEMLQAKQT
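Material: Gal4–SF-1 LBD one-hybrid luciferase reporter in CHO-K1 cells | Amount: 4,000 cells per well | Compound dosing: 10 µM single point, 1% DMSO | Schedule: 20 h compound treatment, 37 °C | Measured by: SteadyLite luciferase luminescence | Evaluation: Percent activation versus DMSO | Control set: DMSO-treated SF-1-transfected cells as negative, DMSO-treated mock-transfected cells lacking SF-1 as background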
PKA inh – PKA (human) kinase inhibition. PKA Kemptide phosphorylation, Kinase-Glo ATP luminescence. P17612. inhibition, % at 6 µM. 0.1% of 65,000 active;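 active = inhibition above the screen-wide mean inhibition plus 3 SD, cut at about 21% in these data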
JNK3 inh – inhibitors of human JNK3 kinase; 0.61% of 60,000 active; P53779; AID 746; inhibition, % at 8 µM; purified JNK3 kinase activity, HTS; in the data active = inhibition above about 17%;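 also: 0% = DMSO and 100% = reference inhibitor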
RORa activator – activators of human nuclear receptor RORA; AID 560; CHO-K1 Gal4-RORA LBD luciferase reporter, luminescence; percent increase over mock-subtracted basal signal; 1.5% of 65,000 active; P35398; activation, % at 10 µM;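 active = activation above the mean of all tested compounds plus 3 SD, cut at about 49% in these data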;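 also: 0% = DMSO-treated RORA cells and 100% = added signal equal to DMSO minus mock-transfected cells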
WNV NS2B-NS3 inh – inhibitors of West Nile virus NS2B-NS3 protease. P06935. WNV NS2B-NS3 protease, fluorogenic substrate Ex360/Em465; hits give low values. z-score (concentration not given with the values). 0.18% of 65,000 active. AID 577; in the data active = z-score below about -3
ROCK2 inh – ROCK2 (human) kinase inhibition; O75116; purified ROCK2, Kinase-Glo ATP depletion luminescence; inhibition, % at 6 µM; 0.35% of 60,000 active;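 active = inhibition above the screen-wide mean inhibition plus 3 SD, cut at about 18% in these data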;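 also: plate controls were DMSO wells for no effect and Y-27632 control wells after no-enzyme background subtraction for full effect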
An asterisk follows results filed as active; . = no result shown.

SMILES | SF-1 act | PKA inh | JNK3 inh | RORa activator | WNV NS2B-NS3 inh | ROCK2 inh
COc1nc(C)ccc1-c1noc(-c2ccccn2)n1 | 22 | -2 | -5 | 61* | -0.38 | -3
c1coc(-c2nnc(NC3=NCCC3)o2)c1 | 61* | 8 | 11 | 32 | 0.37 | 2
Cc1cccc(-n2ncc3c(N(CCO)CCO)ncnc32)c1 | 19 | 10 | 1 | 68* | -0.11 | -6
Cc1ccc2c(c1)c1c3n2CCCNC3CCC1 (stereo not given) | 8 | 6 | 4 | 54* | 1.3 | 4
Cc1ccccc1-n1nc(C)c2cc(C(=O)N3CCOCC3)sc21 | 10 | 2 | 23* | 4 | -1.4 | 4
CC(=O)Nc1ccc(Nc2ncnc3c2cnn3-c2ccccc2)cc1 | 33 | -1 | 8 | 55* | 3.6 | -4
O=c1c2[nH]c3ccccc3c2ncn1C1CCCCC1 | 20 | 0 | 0 | 61* | 0.44 | -5
Cc1nc(/N=C\N(C)C)sc1C(=O)Nc1ccccc1 | 8 | 9 | 0 | 52* | 0.47 | 6
COCc1nc(-c2ccc(-c3ccc(OC)cc3)nc2OC)no1 | 12 | 2 | 0 | 49* | 0.33 | -3
Cc1cc2c(cc1C)NC(c1c(C)n(C)n(-c3ccccc3)c1=O)C1=C(CC(C)(C)CC1=O)N2 (stereo not given) | 62* | 4 | . | 36 | . | .
Cc1ccc(CNC(=O)c2ccc(CN3CCOCC3)cc2)cc1 | 12 | 9 | . | 18 | 1 | .
COc1ccc2[nH]c3ccccc3c2c1 | -12 | 0 | -3 | 0 | -1 | 2
CCCC(=O)Nc1nc(-c2ccc3c(c2)OCCO3)cs1 | 61* | 10 | 8 | 63* | 0.17 | 7
O=C(c1cc2ccccc2o1)c1nc2c(n1O)CCCCC2 | 44 | 0 | -12 | 56* | 1.5 | 1
CCOC(=O)c1c(C)[nH]c(C(=O)Cn2nnc(-c3ccc(Cl)cc3)n2)c1C | -11 | -1 | -4 | -27 | 1 | -1
Cc1cc(NC(=O)CSC2=Nc3ccccc3C3=NC(Cc4ccccc4)C(=O)N23)n[nH]1 (stereo not given) | -14 | 4 | 36* | -2 | 0.27 | 1
CC(=O)c1cccc(NC(=O)c2cc(C(C)C)on2)c1 | 74* | 3 | 5 | 55* | 0.24 | -4
CCOC(=O)COn1c(=O)c(-c2ccco2)[n+]([O-])c2ccccc21 | -16 | -4 | -4 | -9 | 0.01 | -2
c1ccc2c(c1)oc1c(Nc3ccc(CN4CCOCC4)cc3)ncnc12 | 54* | 5 | 2 | 14 | -0.92 | 0
CC(C)OC(=O)CSc1nnc(-c2cnccn2)n1-c1ccccc1 | 5 | 0 | -2 | 16 | -0.25 | 4
N#Cc1c(-c2ccco2)nc(SCc2ccc(F)cc2)[nH]c1=O | -5 | 2 | 33* | 7 | 0.6 | 3
Cc1ccc(CNc2ccc3c(c2)ncn3C)cc1 | 57* | 2 | -8 | 63* | -0.07 | 1
Cc1ccc2nsnc2c1S(=O)(=O)N(Cc1cc2cccc(C)c2[nH]c1=O)CC1CCCO1 (stereo not given) | 0 | -1 | -3 | -6 | -1.3 | -1
Clc1ccc(Nc2ncnc3c2cnn3-c2ccccc2)cc1 | 22 | 6 | 9 | 72* | -0.4 | 1
CN(CC(=O)Nc1ccc(Cl)cc1)CC(=O)Nc1cc(Cl)ccc1C#N | -4 | 0 | -2 | -13 | -0.67 | -8
SMILES | SF-1 act | PKA inh | JNK3 inh | RORa activator | WNV NS2B-NS3 inh | ROCK2 inh
CCc1ccc(NC(=O)c2cc(C)on2)cc1 | 31 | 13 | 3 | 12 | -1.1 | 5
c1ccc(-n2ncc3c(NCCN4CCOCC4)ncnc32)cc1 | 38 | 2 | -13 | 46 | 0.18 | 0
CCCOC(=O)C1=C(C)NC2=C(C(=O)CCC2)C1c1cccc(OC)c1OC (stereo not given) | -3 | 3 | 4 | -10 | 0.13 | 1
Cc1cc(N)n2nc(-c3ccccc3)cc2n1 | . | . | . | . | -1.1 | .
CCn1cc(C(=O)Nc2cccc(C(=O)OC)c2)c(=O)c2ccc(C)nc21 | 12 | 3 | 0 | -11 | -6.2* | 3
O=C1CC(c2ccc(Cl)c(Cl)c2)CC(O)=C1C=NCCN1CCNCC1 (stereo not given) | -12 | 6 | 3 | 5 | 1 | 0
Cc1noc(C)c1CSc1nc2sc(C)c(C)c2c(=O)n1C1CCCC1 | 14 | 10 | 4 | -1 | 0.33 | 5
Nc1ccc2oc(-c3ccccn3)nc2c1 | 36 | -1 | . | 23 | -0.38 | .
COc1ccccc1C(=O)Nc1ccc(N2CCN(S(C)(=O)=O)CC2)cc1 | 34 | 14 | -8 | 41 | -0.21 | 4
CCN(CC)c1ccc(C(=O)n2cnc3ccccc32)cc1 | 64* | 10 | 11 | 39 | -0.06 | 8
Cn1c(SCc2ccc(F)cc2)nnc1-c1ccccn1 | 64* | 8 | -3 | 28 | -0.98 | 4
COc1ccc(-c2cn3cc(C)ccc3n2)cc1OC | 20 | -3 | -11 | -13 | 0.56 | -20
CCOC(=O)c1ccc2nc3c(cc2c1)CCS3 | 45 | -2 | . | 47 | -0.38 | .
CCc1ccc(CNc2ccc3c(c2)ncn3C)cc1 | 70* | 8 | -3 | 61* | -0.87 | 5
O=C(Nc1nncs1)c1ccc(N2C(=O)C3C4C=CC(C4)C3C2=O)cc1 (stereo not given) | 38 | 6 | 17* | 16 | -0.75 | 6
O=C(NCC1COc2ccccc2O1)c1ccco1 (stereo not given) | 14 | 10 | 0 | -12 | -0.91 | 4
CCOC(=O)c1sc(NC(=O)c2ccc(Cl)s2)cc1C | 54* | 7 | 5 | 78* | 0.47 | 5
CCn1c(SCC(=O)Nc2ccc(N(C)C)cc2)nnc1-c1cccc(C)c1 | 13 | 14 | -2 | 21 | -1 | 7
C=CCOC(=O)c1sc(NC(=O)c2ccco2)nc1C | 93* | 6 | -3 | 53* | -1.4 | 1
CC(C)C(NC(=O)C1CCCCC1)C(=O)Nc1ccc2c(c1)OCCO2 (stereo not given) | 38 | 3 | 2 | -2 | -0.39 | 1
CCCC(=O)Nc1ccc(C(=O)n2nnc3ccccc32)cc1 | 3 | 3 | 3 | -4 | -0.12 | 6
Cc1cc(C(=O)OCn2nnc3ccccc3c2=O)c(C)n1-c1ccccc1 | 8 | -4 | 4 | -9 | -0.65 | -2
O=C(Nc1cccc(O)c1)c1cc(S(=O)(=O)N2CCCC2)ccc1Cl | 8 | 2 | . | -4 | -0.18 | .
CC(=O)N1CCc2cc(NC(=O)c3ccc(C)cc3)ccc21 | 19 | 4 | 4 | -14 | 1.9 | -11
CCCC(c1nnnn1Cc1ccco1)N1CCC(C(N)=O)CC1 (stereo not given) | -10 | -2 | 5 | -6 | 0.49 | 8
CC(=O)c1cc2c(cc1NC(=O)CN1CCCCC1C)OCO2 (stereo not given) | -10 | 9 | . | 13 | 1.5 | .
COc1ccc(-n2c(C)cc(C(=O)CSc3nnc(-c4ccoc4C)n3C)c2C)cc1 | -2 | 8 | 0 | 8 | 0.22 | 4
CC(C)(C)c1ccc(-c2nc(C#N)c(NCc3ccncc3)o2)cc1 | 83* | 5 | 0 | 60* | -0.46 | 1
C[N+]1=C2CCCCCN2C(O)(c2ccccc2)C1 (stereo not given) | 2 | 4 | 2 | -1 | -1.2 | 2

Screening results from PubChem.
